# In ChEMBL document CHEMBL4130546, “Structures of the Largest Amphidinol Homologues from the Dinoflagellate Amphidinium carterae and Structure-Activity Relationships” (J Nat Prod, 2017):
# How the values were obtained:
# [1] = system: Lipid bilayer; experiment: Membrane disrupting activity in large unilamellar vesicles assessed as calcein AM dye leakage at 10 uM by fluorescence assay relative to control; assay type: physicochemical
# Summary of the method: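 Calcein-loaded POPC or POPC/cholesterol (9:1 mol ratio) LUVs, with excess dye removed by Sepharose 4B gel filtration in Tris-HCl pH 7.5 containing 1 mM EDTA and 150 mM NaCl. Lipid at 27 μM in PBS. Fluorescence (ex 490/em 517 nm) read before and after adding compound. Triton X-100 was then added to define 100% leakage.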
# [2] = system: Aspergillus niger; experiment: Antifungal activity against Aspergillus niger NBRC 31032 after 2 days by paper disk method; assay type: functional
# Summary of the method: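 A. niger grown 2 days at 25 °C in glucose/peptone broth, spread on agar of the same medium (1.5% agar). Samples in MeOH spotted on 8 mm paper disks, up to 60 μg/disk; after 2 days at 25 °C the inhibition zone was measured and minimum effective concentration recorded.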
# [3] = system: Erythrocyte; experiment: Hemolytic activity in human erythrocytes after 18 hrs by colorimetric method; assay type: ADME, cell-based
# Summary of the method: (§1)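 Human RBCs washed in PBS (pH 7.4) by centrifugation and diluted to a 1% suspension (~1.7 × 10^7 cells/mL). 190 μL suspension mixed with 10 μL sample (up to 80 μM) or PBS; water-lysed RBCs served as 100%. Incubated at 37 °C for 18 h, centrifuged, supernatant absorbance read at 450 nm. % hemolysis and EC50 taken from dose-response curves.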
# [4] = system: Lipid bilayer; experiment: Membrane disrupting activity in POPC large unilamellar vesicles assessed as calcein AM dye leakage at 80 uM by fluorescence assay relative to control; assay type: physicochemical
# Summary of the method: (§2)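 Calcein-loaded LUVs of POPC or POPC/Chol (9:1 mol) freed of external dye on Sepharose 4B in Tris-HCl pH 7.5, EDTA, NaCl. Vesicles diluted in PBS to 27 μM lipid and fluorescence read (ex 490/em 517 nm). Sample added and fluorescence re-read, then Triton X-100 added to give 100% leakage.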
# [5] = system: Lipid bilayer; experiment: Membrane disrupting activity in POPC/cholesterol large unilamellar vesicles assessed as calcein AM dye leakage at 80 uM by fluorescence assay relative to control; assay type: physicochemical; summary of the method: as §2
# [6] = system: Lipid bilayer; experiment: Membrane disrupting activity in POPC/cholesterol large unilamellar vesicles assessed as calcein AM dye leakage at 20 uM by fluorescence assay relative to control; assay type: physicochemical; summary of the method: as §2
# [7] = system: Lipid bilayer; experiment: Membrane disrupting activity in POPC large unilamellar vesicles assessed as calcein AM dye leakage at 20 uM by fluorescence assay relative to control; assay type: physicochemical; summary of the method: as §2
# [8] = Hemolytic activity in human erythrocytes at 20 uM after 18 hrs by colorimetric method; assay type: ADME, cell-based, Erythrocyte; conditions: read-out: Activity; summary of the method: as §1
Activity [4] [%],Activity [5] [%],Activity [6] [%],Activity [7] [%],Structure (SMILES),Activity [1] [%],MEC [2] [µg],EC50 [3] [nM],"hemolysis at 18 h, 20 µM [8] [%]"
,,,,C=C/C=C/CC/C=C/C=C/C=C/CC/C=C/[C@H](O)[C@H](O)[C@@H]1O[C@@H]([C@H](O)[C@H](O)C(=C)CC[C@@H](O)[C@H]2C[C@@H](O)[C@@H](O)[C@H]([C@@H](O)[C@H](O)/C=C(\C)CC[C@H](O)C[C@H](O)[C@H](O)[C@@H](C)C[C@H](O)[C@@H](O)CCCCC[C@@H](O)CCC[C@@H](O)/C=C/C[C@@H](O)/C=C/C[C@@H](O)CO)O2)C[C@@H](O)[C@H]1O,100,,,
20,20,< 50,< 50,C=CCC/C=C/C=C/C=C/CC/C=C/C(O)C(O)[C@@H]1O[C@@H](C(O)C(O)C(=C)CCC(O)[C@H]2C[C@@H](O)[C@@H](O)[C@H](C(O)C(O)/C=C(\C)CCC(O)CC(O)C(O)C(C)CC(O)CC(C)/C=C(\C)CC(O)CC(C)CCC(O)CC(O)C(O)C(C)CC(O)CC(O)C(O)C(C)C(O)CCCC(O)CCCC(O)CCCC(O)/C=C/CC(O)/C=C/CO)O2)C[C@@H](O)[C@H]1O (stereo not given in full),,>15,> 10000,
,,,,C=CCC/C=C/C=C/C=C/CC/C=C/C(O)C(O)C1OC(C(O)C(O)C(=C)CCC(O)C2CC(O)C(O)C(C(O)C(O)/C=C(\C)CCC(O)CC(O)C(O)C(C)CC(O)CC(C)/C=C(\C)CC(O)CC(C)CC(O)C3CC(O)C(O)C(CC(O)CC(O)CO)O3)O2)CC(O)C1O (stereo not given),,6,1700,
,,,,C=CCC/C=C/C=C/C=C/CC/C=C/C(O)C(O)C1OC(C(O)C(O)C(=C)CCC(O)C2CC(O)C(O)C(C(O)C(O)/C=C(\C)CCC(O)CC(O)C(O)C(C)CC(O)C(O)CCCC(O)CCCC(O)CCCC(O)/C=C/CC(O)/C=C/CC(O)CO)O2)CC(O)C1O (stereo not given),,6,2900,
20,20,< 50,< 50,C=CCC/C=C/C=C/C=C/CC/C=C/C(O)C(O)[C@@H]1O[C@@H](C(O)C(O)C(=C)CCC(O)[C@H]2C[C@@H](O)[C@@H](O)[C@H](C(O)C(O)/C=C(\C)CCC(O)CC(O)C(O)C(C)CC(O)CC(C)/C=C(\C)CC(O)CC(C)CCC(O)CC(O)C(O)C(C)C(O)CCCC(O)CCCC(O)CCCC(O)/C=C/CC(O)/C=C/CO)O2)C[C@@H](O)[C@H]1O (stereo not given in full),,>15,1000 to 3000,< 100
,,,,C=CCC/C=C/C=C/C=C/CC/C=C/C(O)C(O)C1OC(C(O)C(O)C(=C)CCC(O)C2CC(O)C(O)C(C(O)C(O)/C=C(\C)CCC(O)CC(O)C(O)C(C)CC(O)C(O)CC(C)CC/C=C/CC(O)CO)O2)CC(O)C1O (stereo not given),,8,1200,
